From ChEMBL document CHEMBL1151781, “Selectivity of inhibitors of endocannabinoid biosynthesis evaluated by activity-based protein profiling” (Bioorg Med Chem Lett, 2008)
The source made the active and inactive calls. No cut-off for these calls is given here.

Columns and labels:
[1] = molecular target: T1, Neutral cholesterol ester hydrolase 1 (Mus musculus) (UniProt Q8BLF1); assay: Inhibition of KIAA1363 in mouse brain assessed as reduction in spectral count at 50 uM treated for 30 mins by ABPP-MudPIT assay relative to control; format: tissue-based
T1 sequence (whole entry): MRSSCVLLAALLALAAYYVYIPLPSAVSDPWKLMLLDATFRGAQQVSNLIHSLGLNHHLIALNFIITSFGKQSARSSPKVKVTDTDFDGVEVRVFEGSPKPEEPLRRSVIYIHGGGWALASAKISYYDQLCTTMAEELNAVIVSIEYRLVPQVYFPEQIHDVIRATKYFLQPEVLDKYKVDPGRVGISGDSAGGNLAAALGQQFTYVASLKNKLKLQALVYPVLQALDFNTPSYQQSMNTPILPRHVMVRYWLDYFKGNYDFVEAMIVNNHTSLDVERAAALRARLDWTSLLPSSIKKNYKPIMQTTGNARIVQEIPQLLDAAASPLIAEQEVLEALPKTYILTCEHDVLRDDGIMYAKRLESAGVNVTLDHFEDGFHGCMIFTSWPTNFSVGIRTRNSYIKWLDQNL
Method in brief: (§1)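 Mouse brain proteome was treated with inhibitor at the stated single concentration, or DMSO as control, for 30 min. FP-biotin (5 μM) was then added for 120 min, followed by avidin enrichment and LC-MS (ABPP-MudPIT). Runs were in triplicate. Only hydrolases with >15 average spectral counts in control were quantified. Blockade is the percent reduction in average spectral counts versus DMSO; >60% defined a target.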

[2] = molecular target: T2, Phosphatidylserine lipase ABHD16A (Mus musculus) (UniProt Q9Z1Q2); assay: Inhibition of BAT5 in mouse brain assessed as reduction in spectral count at 50 uM treated for 30 mins by ABPP-MudPIT assay relative to control; format: tissue-based; method in brief: as §1
T2 sequence (whole entry): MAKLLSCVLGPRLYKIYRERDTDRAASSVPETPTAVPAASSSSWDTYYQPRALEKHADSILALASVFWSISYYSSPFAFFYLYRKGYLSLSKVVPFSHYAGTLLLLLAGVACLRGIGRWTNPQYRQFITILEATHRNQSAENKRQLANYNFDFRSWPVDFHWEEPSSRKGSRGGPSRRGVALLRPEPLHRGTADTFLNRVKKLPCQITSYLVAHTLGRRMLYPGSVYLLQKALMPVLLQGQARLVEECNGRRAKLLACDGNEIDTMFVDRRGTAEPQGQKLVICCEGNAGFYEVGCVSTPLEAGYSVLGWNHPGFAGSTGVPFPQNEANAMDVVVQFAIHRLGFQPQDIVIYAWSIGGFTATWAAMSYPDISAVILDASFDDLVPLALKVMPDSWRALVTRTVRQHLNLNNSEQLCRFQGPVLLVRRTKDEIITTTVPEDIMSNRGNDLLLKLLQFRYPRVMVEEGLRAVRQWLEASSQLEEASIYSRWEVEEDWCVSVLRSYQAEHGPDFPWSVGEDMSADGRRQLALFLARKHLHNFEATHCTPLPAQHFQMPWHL

[3] = molecular target: T3, Platelet-activating factor acetylhydrolase (Mus musculus) (UniProt Q60963); assay: Inhibition of PLA2g7 in mouse brain assessed as reduction in spectral count at 5 uM treated for 30 mins by ABPP-MudPIT assay relative to control; format: tissue-based; method in brief: as §1
T3 sequence (whole entry): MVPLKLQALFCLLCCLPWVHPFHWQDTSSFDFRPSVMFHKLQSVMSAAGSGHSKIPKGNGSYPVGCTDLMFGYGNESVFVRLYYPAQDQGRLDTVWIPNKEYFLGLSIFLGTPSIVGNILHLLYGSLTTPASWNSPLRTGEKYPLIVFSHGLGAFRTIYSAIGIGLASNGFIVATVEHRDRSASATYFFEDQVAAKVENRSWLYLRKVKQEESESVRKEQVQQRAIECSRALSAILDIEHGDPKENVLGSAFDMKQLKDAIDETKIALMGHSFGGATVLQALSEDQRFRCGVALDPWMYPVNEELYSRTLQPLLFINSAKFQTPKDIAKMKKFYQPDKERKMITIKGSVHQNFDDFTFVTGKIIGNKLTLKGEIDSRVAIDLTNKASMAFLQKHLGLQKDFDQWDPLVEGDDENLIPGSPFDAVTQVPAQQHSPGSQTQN

[4] = molecular target: Hormone-sensitive lipase (Mus musculus) (UniProt P54310); assay: Inhibition of HSL in mouse brain assessed as reduction in spectral count at 50 uM treated for 30 mins by ABPP-MudPIT assay relative to control; format: tissue-based; method in brief: as §1
[5] = molecular target: T3, Platelet-activating factor acetylhydrolase (Mus musculus); assay: Inhibition of PLA2g7 in mouse brain by LC-MS analysis; format: tissue-based
[6] = molecular target: T4, Lysophosphatidylserine lipase ABHD12 (Mus musculus) (UniProt Q99LR1); conditions: Brain, 5 uM
T4 sequence (whole entry): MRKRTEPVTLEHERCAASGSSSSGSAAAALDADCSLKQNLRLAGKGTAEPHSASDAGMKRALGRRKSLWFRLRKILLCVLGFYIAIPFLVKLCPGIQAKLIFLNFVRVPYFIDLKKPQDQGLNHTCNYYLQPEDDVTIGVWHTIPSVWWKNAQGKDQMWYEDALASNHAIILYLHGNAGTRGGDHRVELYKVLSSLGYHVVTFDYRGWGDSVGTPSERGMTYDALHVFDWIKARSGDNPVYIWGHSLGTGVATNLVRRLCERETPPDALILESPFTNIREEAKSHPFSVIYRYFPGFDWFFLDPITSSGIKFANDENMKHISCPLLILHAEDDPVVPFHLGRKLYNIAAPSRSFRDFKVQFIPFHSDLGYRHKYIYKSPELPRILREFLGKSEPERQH

[7] = molecular target: T3, Platelet-activating factor acetylhydrolase (Mus musculus); conditions: Brain, 50 uM
[8] = molecular target: Tripeptidyl-peptidase 2 (Mus musculus) (UniProt Q64514); conditions: Brain, 5 uM
Chain of Tripeptidyl-peptidase 2 (Mus musculus) (Q64514 whole entry): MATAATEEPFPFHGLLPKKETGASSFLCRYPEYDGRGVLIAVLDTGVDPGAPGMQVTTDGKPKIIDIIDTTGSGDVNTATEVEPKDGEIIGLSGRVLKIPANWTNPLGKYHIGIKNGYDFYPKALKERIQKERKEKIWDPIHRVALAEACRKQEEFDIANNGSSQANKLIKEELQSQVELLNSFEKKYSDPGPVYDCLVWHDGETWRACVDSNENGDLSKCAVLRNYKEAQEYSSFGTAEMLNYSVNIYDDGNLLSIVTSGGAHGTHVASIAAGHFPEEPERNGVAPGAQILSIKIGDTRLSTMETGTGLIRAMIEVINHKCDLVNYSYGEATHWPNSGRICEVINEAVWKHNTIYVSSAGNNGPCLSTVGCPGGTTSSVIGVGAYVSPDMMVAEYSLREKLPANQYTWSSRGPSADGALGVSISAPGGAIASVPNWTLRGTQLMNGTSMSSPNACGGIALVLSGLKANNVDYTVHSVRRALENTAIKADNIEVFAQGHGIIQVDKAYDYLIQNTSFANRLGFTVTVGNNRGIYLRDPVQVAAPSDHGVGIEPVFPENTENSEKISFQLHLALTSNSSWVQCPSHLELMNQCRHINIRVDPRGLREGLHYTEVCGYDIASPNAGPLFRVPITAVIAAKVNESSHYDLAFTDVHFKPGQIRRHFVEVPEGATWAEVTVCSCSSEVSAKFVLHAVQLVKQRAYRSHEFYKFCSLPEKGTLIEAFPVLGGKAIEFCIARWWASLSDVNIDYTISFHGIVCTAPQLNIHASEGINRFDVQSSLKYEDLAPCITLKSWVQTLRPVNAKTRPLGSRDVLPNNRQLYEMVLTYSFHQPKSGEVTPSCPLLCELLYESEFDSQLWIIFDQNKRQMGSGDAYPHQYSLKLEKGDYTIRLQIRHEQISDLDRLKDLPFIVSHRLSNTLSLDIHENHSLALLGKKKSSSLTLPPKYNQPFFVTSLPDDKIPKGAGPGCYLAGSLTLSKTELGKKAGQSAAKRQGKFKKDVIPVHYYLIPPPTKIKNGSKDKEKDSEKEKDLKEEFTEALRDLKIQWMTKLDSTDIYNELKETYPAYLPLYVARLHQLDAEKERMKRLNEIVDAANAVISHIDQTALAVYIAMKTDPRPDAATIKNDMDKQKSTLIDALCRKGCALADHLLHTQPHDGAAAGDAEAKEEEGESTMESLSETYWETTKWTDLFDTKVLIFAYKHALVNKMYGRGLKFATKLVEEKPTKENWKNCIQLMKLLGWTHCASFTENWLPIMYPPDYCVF

Chain of Hormone-sensitive lipase (Mus musculus) (P54310 whole entry): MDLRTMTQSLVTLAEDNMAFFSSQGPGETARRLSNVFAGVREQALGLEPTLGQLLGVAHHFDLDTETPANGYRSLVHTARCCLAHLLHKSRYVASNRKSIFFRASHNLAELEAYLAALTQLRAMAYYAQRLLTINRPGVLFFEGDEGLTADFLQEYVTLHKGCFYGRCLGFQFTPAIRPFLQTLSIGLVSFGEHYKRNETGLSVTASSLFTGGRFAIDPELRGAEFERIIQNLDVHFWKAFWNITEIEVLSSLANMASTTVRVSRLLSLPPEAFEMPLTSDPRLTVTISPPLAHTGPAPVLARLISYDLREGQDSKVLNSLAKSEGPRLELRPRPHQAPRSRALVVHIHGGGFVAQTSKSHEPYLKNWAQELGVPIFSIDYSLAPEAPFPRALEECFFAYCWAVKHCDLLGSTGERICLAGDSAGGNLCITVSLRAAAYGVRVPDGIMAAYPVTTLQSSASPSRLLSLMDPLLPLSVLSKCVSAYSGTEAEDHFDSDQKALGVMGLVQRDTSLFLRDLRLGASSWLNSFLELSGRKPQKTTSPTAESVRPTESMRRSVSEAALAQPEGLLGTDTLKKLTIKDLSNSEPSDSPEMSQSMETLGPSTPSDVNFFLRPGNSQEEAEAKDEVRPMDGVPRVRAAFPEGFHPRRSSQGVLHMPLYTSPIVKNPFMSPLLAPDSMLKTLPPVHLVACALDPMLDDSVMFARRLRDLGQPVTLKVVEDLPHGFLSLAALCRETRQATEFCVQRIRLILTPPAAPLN

Compound | inhibition [1] [%] | inhibition [2] [%] | inhibition [3] [%] | inhibition [4] [%] | Activity [5] | inhibition [6] [%] | inhibition [7] [%] | inhibition [8] [%]
O=C(NCCCCCCNC(=O)ON=C1CCCCC1)ON=C1CCCCC1 | > 60 | > 60 | > 60 | < 60 | Active | – | – | –
CCCCCCCCCCC[C@@H](C[C@@H]1OC(=O)[C@H]1CCCCCC)OC(=O)[C@H](CC(C)C)NC=O [ORLISTAT] | – | – | – | – | – | > 60 | > 60 | > 60
